UHRF1 MBD2 ctr: blocks human UHRF1 binding to methylated DNA; Q96T88; UHRF1 binding to methylated oligo, TR-FRET; inhibition, % at 4.4 µM; actives 0.75% (n = 370,000); AID 687016; in the data active = inhibition above about 21%;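 also: UHRF1 SRA domain binding a hemimethylated CpG hairpin DNA probe; 0% = median of test compound wells and 100% = reference inhibitor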
LEDGF integ inh: blocks HIV-1 LEDGF/p75-dependent DNA integration; TR-FRET IN-LEDGF/p75 DNA integration, Eu/Cy5; inhibition, % at 3.7 µM; actives 0.64% (n = 370,000);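 active = inhibition above the screen-wide mean plus 3 SD, cut at about 13% in these data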;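 also: signal is the Cy5 over europium emission ratio at 671 and 618 nm; 0% = plate median of compound wells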
MBD2 inh: MBD2-methylated oligo binding inhibition. Q9UBB5. TR-FRET, MBD2 binding to methylated oligonucleotide. inhibition, % at 4.4 µM. actives 0.31% (n = 370,000). AID 686964; in the data active = inhibition above about 13%
PRMT1 FP inh: inhibitors of human PRMT1; inhibition, % at 2.79 µM; AID 652257; Q99873; recombinant PRMT1, activity-based probe fluorescence polarization; actives 1.3% (n = 370,000);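 active = inhibition above about 21% made by adding two undisclosed values, limit read from the data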
Target sequence (Q99873 whole entry, looked up): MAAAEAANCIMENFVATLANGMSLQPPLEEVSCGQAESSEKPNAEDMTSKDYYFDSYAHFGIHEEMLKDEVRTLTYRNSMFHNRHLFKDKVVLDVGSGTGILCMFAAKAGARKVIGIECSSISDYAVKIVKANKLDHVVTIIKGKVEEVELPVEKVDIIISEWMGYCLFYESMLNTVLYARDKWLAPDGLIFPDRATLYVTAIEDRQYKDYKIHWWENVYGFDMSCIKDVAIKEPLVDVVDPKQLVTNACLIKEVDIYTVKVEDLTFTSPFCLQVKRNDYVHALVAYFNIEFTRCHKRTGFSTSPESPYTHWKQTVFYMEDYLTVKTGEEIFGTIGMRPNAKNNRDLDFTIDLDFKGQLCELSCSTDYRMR
TDP2 inh: blocks human TDP2 phosphodiesterase activity. O95551. actives 0.34% (n = 370,000). recombinant TDP2, T5PNP hydrolysis, p-nitrophenol absorbance 415 nm. inhibition, % at 12.8 µM;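 active = inhibition above the mean of all tested compounds plus 3 SD, set per campaign, cut at about 25% in these data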;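 also: 0% = DMSO with enzyme and 100% = buffer with substrate but no TDP2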
Target sequence (O95551 whole entry, looked up): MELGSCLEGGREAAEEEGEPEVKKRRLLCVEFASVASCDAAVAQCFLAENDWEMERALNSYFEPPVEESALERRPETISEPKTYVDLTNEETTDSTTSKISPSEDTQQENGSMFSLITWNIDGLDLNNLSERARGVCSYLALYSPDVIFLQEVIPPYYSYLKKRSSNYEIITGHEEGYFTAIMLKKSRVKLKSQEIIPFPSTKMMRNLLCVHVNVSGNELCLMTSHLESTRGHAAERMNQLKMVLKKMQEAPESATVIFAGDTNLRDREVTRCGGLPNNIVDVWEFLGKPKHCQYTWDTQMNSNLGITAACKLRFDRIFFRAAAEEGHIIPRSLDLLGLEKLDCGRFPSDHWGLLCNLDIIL
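Evaluation: % inhibition relative to enzyme-containing and enzyme-free wells. Material: recombinant human TDP2. Benchmarks: enzyme-free and DMSO wells. Timing: enzyme reaction with compound for 2 h at 37 °C. Compound dosing: 12.8 µM only. Measured by: p-Nitrophenol epi absorbance. Reagent: T5PNP substrate at 5 mM, a TopII-DNA adduct mimic. Replication: single well per compound.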
SIAE inh: blocks human sialic acid acetylesterase. inhibition, % at 9.66 µM. SIAE FP-Rh probe binding, fluorescence polarization. AID 1053197. Q9HAT2. actives 0.69% (n = 370,000);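 active = inhibition above a cutoff: mean of compounds within the control limits plus 3 SD of those, cut at about 17% in these data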;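 also: 0% = plate median of compound wells and 100% = probe without SIAE protein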
PRMT1 inh conf: PRMT1 (human) inhibition, FP confirmation | shares compounds with PRMT1 FP inh | recombinant His-PRMT1, activity-based probe fluorescence polarization | inhibition, % at 2.79 µM | actives 42% (n = 3,300) | AID 687036;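 active = mean inhibition across replicates above the hit cutoff derived for the earlier primary screen, cut at about 22% in these data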
UHRF1 ctr MBD2: UHRF1 methyl-oligo binding inhibition as MBD2 counter-screen; actives 25% (n = 1,000); UHRF1 binding to methylated oligonucleotide, TR-FRET; AID 720530; shares compounds with MBD2 inh; inhibition, % at 4.4 µM; in the data active = inhibition above about 21%;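 also: UHRF1 SRA domain binding a labeled hemimethylated CpG hairpin DNA; 0% = vehicle only and 100% = reference inhibitor with vehicle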
MBD2 confirm: MBD2-DBD methyl-DNA binding inhibition, TR-FRET confirmation | shares compounds with MBD2 inh | TR-FRET MBD2-DBD binding to methylated oligonucleotide | inhibition, % at 4.4 µM | actives 26% (n = 1,000)
TDP2 inh conf: confirmation of human TDP2 inhibitors. inhibition, % at 12.8 µM. actives 22% (n = 1,100). AID 743263. recombinant human TDP2, absorbance read-out. shares compounds with TDP2 inh; in the data active = inhibition above about 25%;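 also: 0% = vehicle with enzyme and 100% = no enzyme buffer only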
IN multimer up: HIV-1 integrase multimerization activation, counter-screen; actives 17% (n = 2,000); TR-FRET HIV-1 integrase multimerization, biochemical; AID 1053131; activation, % at 7.7 µM; shares compounds with LEDGF integ inh; in the data active = activation above about 8.9%
TRFRET interf: optically interferes with TR-FRET readout in LEDGF counter-screen | inhibition, % at 7.7 µM | shares compounds with LEDGF integ inh | TR-FRET optical interference counterscreen, HIV-1 IN multimerization | 2,000 tested, under 10 active;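 active = inhibition above the mean over all tested compounds plus 3 SD, which no compound reached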;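 also: 0% = integrase with antibodies and DMSO and 100% = antibodies without integrase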
IN-LEDGF confirm: confirmation of HIV-1 LEDGF/p75-dependent integration inhibitors; shares compounds with LEDGF integ inh; TR-FRET LEDGF/p75-dependent HIV-1 integration, biochemical; inhibition, % at 3.7 µM; actives 36% (n = 2,000)
SIAE inh conf: human SIAE inhibition, confirmation | shares compounds with SIAE inh | SIAE FP-Rh activity-based probe, fluorescence polarization | inhibition, % at 9.66 µM | actives 13% (n = 2,300) | AID 1117263;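 active = mean inhibition of the replicates above the hit cutoff set in the primary screen, cut at about 17% in these data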;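 also: 0% = SIAE with DMSO and probe and 100% = probe without SIAE; inhibitors lower polarization as more probe stays unbound to SIAE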
The depositor's hits bear a star; / = no result shown; ! = not confirmed by another sample. A selection: hits, their analogues and other compounds. The true share with any hit is near 3.3%. Rule as the data show it, unless noted: active = inhibition above about 14%; inactive = the rest.

SMILES | UHRF1 MBD2 ctr | LEDGF integ inh | MBD2 inh | PRMT1 FP inh | TDP2 inh | SIAE inh | PRMT1 inh conf | SIAE inh conf | others
O=[N+]([O-])c1ccccc1N=Nc1ccc(O)cc1O | -2 | -4 | -5 | 4 | 8 | 12 | / | /
CCC(=O)Oc1ccc2c(c1)O/C(=C\c1ccco1)C2=O | 20 | 25* | 5 | 63* | -6 | 2 | 20 | / | IN multimer up=7;TRFRET interf=-36;IN-LEDGF confirm=10
Cc1ccc(N2C(=O)C3CCC(C)(C2=O)C3(C)C)cc1 (stereo not drawn) | 0 | 0 | -3 | -6 | -8 | 3 | / | /
Cc1ccc(NC(=O)Nc2ccc3c(c2)[C@]2(CC(=O)N(CC(C)C)C2c2ccccc2)C(=O)N3C)cc1Cl (stereo partly drawn) | 9 | 2 | 5 | -4 | -4 | 15 | / | /
Cn1c(=O)c(NCCO)c2c3c(cccc31)C(=O)c1ccccc1-2 | -91 | 2 | -34 | 184* | 11 | 58* | 184* | 117*
O=C(CSc1nc2ccccc2nc1N1CCCC1)N1CCN(C(c2ccccc2)c2ccccc2)CC1 | 0 | -2 | 4 | 4 | -1 | -1 | / | /
O=C(Nc1nc2ncccn2c1-c1ccc(F)c(F)c1)c1ccccc1 | -3 | 0 | -5 | 1 | 7 | -1 | / | /
COC(=O)c1ccc(Cn2ccc3ccc(-c4ccc5ccn(C(=O)C6CCCCC6)c5c4)cc32)cc1 | 0 | -4 | 1 | 1 | 0 | -3 | / | /
Cc1cccc(C)c1-n1nnnc1C1(C)Cn2nccc2C(=O)N1Cc1ccc(F)cc1 (stereo not drawn) | -2 | 4 | -2 | 2 | 6 | -4 | / | /
N#Cc1cccc(CNCC(=O)N2CCC3(CC2)OCCO3)c1 | -1 | 3 | -4 | -10 | 7 | -6 | / | /
O=C(NC1CCCCN(Cc2ccc(Cl)cc2)C1=O)c1ccc(F)cc1 (stereo not drawn) | -4 | -1 | -5 | -1 | 6 | -4 | / | /
c1cc(CNc2ccc3c(c2)OCO3)ccn1 | -4 | -2 | -5 | 37* | 4 | 19* | 7 | 4
N/C(Cc1cccc2ccccc12)=N\OC(=O)c1ccccc1F | -8 | 4 | -11 | 49* | 10 | 41* | 4 | -8
O=C(c1ccc2nc(-c3ccco3)c(-c3ccco3)nc2c1)N1CCN(c2ccccc2)CC1 | 8 | 39* | -8 | 54* | -15 | 32* | 4 | 3 | IN multimer up=1;TRFRET interf=-5;IN-LEDGF confirm=14*
Cc1coc2cc3oc(=O)c(CCC(=O)NCC(=O)O)c(C)c3cc12 | 0 | 2 | 0 | 0 | 1 | -1 | / | /
CCOC(=O)[C@@]12CCCC3=C1N(CCC3)C(=O)[C@H]2CC(=O)NCc1ccccc1 | -1 | 3 | 1 | 2 | -3 | 4 | / | /
COc1ccc(C2Nc3ccccc3C(=O)N2Cc2ccccc2)cc1COc1ccc(NC(C)=O)cc1 (stereo not drawn) | -2 | -1 | 1 | -1 | 11 | 1 | / | /
CS(=O)(=O)c1ccc(C(=O)Nc2nc(-c3ccco3)c(-c3ccco3)s2)cc1 | 88* | 89* | 41* | 35* | 7 | 47* | 28* | 3 | UHRF1 ctr MBD2=12;MBD2 confirm=4
Nc1ccc2c(c1)C/C(=C/c1ccco1)C2=O | 69* | 49* | 24* | 39* | 1 | 23* | 33* | -11 | IN multimer up=19*;TRFRET interf=-95;IN-LEDGF confirm=25*
COc1cccc(C(=O)N/N=C(/CCC(=O)O)c2ccccc2)c1 | -1 | 0 | -6 | 1 | 3 | 0 | / | /
Oc1c(C=C2N=c3ccccc3=N2)sc(=S)n1-c1ccc(F)cc1 | -4 | -3 | 1 | 41*! | 0 | 18*! | 3 | 0
COc1ccc(C(=O)CSc2nnc(-c3ccco3)c(-c3ccco3)n2)cc1 | 3 | 15* | 3 | 27* | 11 | 19* | 74* | 7 | IN multimer up=13*;TRFRET interf=-47;IN-LEDGF confirm=41*
Cc1ccc(/C=C2/C(=O)c3ccc(C(=O)O)cc3C2=O)o1 | 78* | 69* | 22* | 41* | 26* | -23 | 39* | / | UHRF1 ctr MBD2=40*;MBD2 confirm=2;TDP2 inh conf=25*;IN multimer up=25*;TRFRET interf=-88;IN-LEDGF confirm=58*
COc1ccccc1Cc1c(-c2ccco2)nc2cc(C)c(Br)c(C)n12 | 25* | 14* | 10 | 32* | -4 | 4 | 25* | / | IN multimer up=6;TRFRET interf=-22;IN-LEDGF confirm=21*
Cc1ccc(NC(=O)CSc2nnc(-c3ccco3)c(-c3ccco3)n2)cc1 | 8 | 25* | 0 | 37* | 20 | 6 | 77* | / | IN multimer up=2;TRFRET interf=-12;IN-LEDGF confirm=28*
SMILES | UHRF1 MBD2 ctr | LEDGF integ inh | MBD2 inh | PRMT1 FP inh | TDP2 inh | SIAE inh | PRMT1 inh conf | SIAE inh conf | others
Cc1ccc(C2CCC3(CCC(=O)N3CCOC(=O)Nc3cccc(C#N)c3)CC2)cc1 (stereo not drawn) | 0 | -1 | -5 | -2 | 6 | 2 | / | /
CCOC(=O)c1c(N)sc(=S)c2c1CCC2 | 16 | 34* | 4 | 27* | -1 | 4 | 16 | / | IN multimer up=1;TRFRET interf=-3;IN-LEDGF confirm=32*
Oc1ccc(NCc2ccc(OCc3ccccc3)cc2)cc1 | 9 | 7 | -9 | 34* | 34* | 29* | 11 | 13 | TDP2 inh conf=39*
COc1ccc2c3c(cccc13)C(=O)CC2 | -29 | 0 | -9 | 145* | 12 | 73* | 81* | 3
CN(C)CCNc1cccc2sc3ccc(O)cc3c(=O)c12 | -6 | -1 | 4 | 8 | 5 | 5 | / | /
CC(C)CN1C(=O)[C@]2(CC(=O)N(C)C2c2ccccc2)c2cc(-n3cc(CCCC#N)nn3)ccc21 (stereo partly drawn) | 0 | 3 | 3 | 2 | -5 | 0 | / | /
